Here are results for nine molecules from paper PMC5033602 (Investigative Ophthalmology & Visual Science, 2016).

Where two headings read alike, the source gives them in different places.

Series [1] relates to ARPE-19 cells. The series is described as follows: Cell viability. It counts as cell-based, human. A digest of the protocol: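 ARPE-19 cells (passages 27–40; DMEM/F-12, 10% FBS, 37°C, 5% CO₂) were plated at 2 × 10⁴ cells/well and grown to confluence (72 h). After 8 h starvation in 0.5% serum, cells received increasing H₂O₂ plus TNF-α (10 ng/mL), with or without test peptide, for 16 h. Relative live-cell numbers came from intracellular ATP luminescence; each point is the mean of duplicate wells.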

For the next series, the system named is ALOX5. The series is described as follows: RT-PCR, ALOX5 mRNA in ARPE-19. The series is classed as cell-based, human. The note with it: H2O2 200, 400, 500, 600, 800 μM plus 10 ng/mL TNF-α, 8 hours, relative to 18S, duplicate wells. A digest of the protocol: (§1)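 Confluent ARPE-19 cells were starved in 0.5% serum for 8 h, then treated with H₂O₂ plus TNF-α. Total RNA was purified on silica columns, and 1 μg was reverse transcribed with SuperScript III. mRNA was measured by semiquantitative real-time RT-PCR with gene-specific primers and 18S primers as internal control.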

For series [2], the system named is primary pig RPE cells. The series is described as follows: Cell viability. The note with it: 50-250 μM H2O2, 10 ng/mL TNF-α. The series is classed as cell-based. In outline:
(§2)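 Primary pig RPE cultures plated at 2 × 10⁴ cells/well (96-well) and grown to confluence (72 h), then exposed to H₂O₂ with TNF-α (10 ng/mL) and test peptide for the indicated time. Live cells were measured as intracellular ATP luminescence (CellTiter-Glo) and dead cells as dead-cell protease luminescence (CytoTox-Glo), with lysis reagent added for total-cell signal. Relative cell numbers are from duplicate wells.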

For another series, the system named is 5-LOX. The series is described as follows: Immunoblot, 5-LOX protein in ARPE-19 lysates. It counts as cell-based, human. The note with it: H2O2 plus 10 ng/mL TNF-α, 8 hours. A digest of the protocol:
(§3)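 ARPE-19 cells (passages 27–40) were grown in DMEM/F-12 with 10% FBS at 37°C, 5% CO₂ to confluency and starved in 0.5% serum for 8 h. They were then exposed to graded H₂O₂ with 10 ng/mL TNF-α for 8 h. Total lysates were run on SDS-PAGE and immunoblotted, then stripped and reprobed for β-tubulin as loading control. Duplicate wells; each experiment at least twice.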
Background: Immunoblotting shows a protein as a band on a membrane.

The test system of another series is PEDF-R. The series is described as follows: Immunoblot, PEDF-R protein in ARPE-19 lysates. It counts as cell-based, human. The note with it: H2O2 plus 10 ng/mL TNF-α, 8 hours. A digest of the protocol: as §3
The subject of series [3] is ARPE-19 cells. As to the kind of experiment: Pyknotic nuclei counting. The series is classed as cell-based, human. The note with it: 600 μM H2O2, 16 hours, Hoechst stain. In outline: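 ARPE-19 cells were serum-starved, then treated with 600 μM H₂O₂ and test peptide together for 16 h. Cells were fixed in methanol (15 min, RT) and stained with 5 μM Hoechst in PBS (15 min, RT). Five random fields per well were imaged, and pyknotic nuclei were counted as a percentage of total cells.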

Series [4] deals with ARPE-19 cells. The note with it: cited from earlier work.
For a further series, the system named is PNPLA2. The series is described as follows: RT-PCR, PNPLA2 mRNA in ARPE-19. The series is classed as cell-based, human. The note with it: H2O2 200, 400, 500, 600, 800 μM plus 10 ng/mL TNF-α, 8 hours, relative to 18S, duplicate wells. A digest of the protocol: as §1
A further series deals with PEDF. The note with it: peptides from Leu159-Met325 of PEDF-R; cited from earlier work.
Series [5] has as its system primary pig RPE cells. As to the kind of experiment: Cell death. It counts as cell-based. The note with it: pig primary RPE; H2O2/TNF-α. A digest of the protocol: as §2
The test system of series [6] is ARPE-19 cells. As to the kind of experiment: Cell death. The series is classed as cell-based, human. The note with it: for Number of dead cells under oxidative stress: H2O2 (600 μM for SCR comparison), dead cell protease activity. In outline: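 ARPE-19 cells (passages 27–40) grown in DMEM/F-12 with 10% FBS at 37°C, 5% CO₂, plated at 2 × 10⁴ cells/well (96-well) and cultured to confluency (72 h). Serum-starved 8 h in 0.5% serum, then exposed 16 h to H₂O₂ (600 μM for scrambled-control comparison) plus TNF-α (10 ng/mL) with test peptides. Dead-cell protease activity read by CytoTox-Glo; duplicate wells ± SD.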

Series [7] relates to ARPE-19 cells. As to the kind of experiment: Detection of reactive oxygen species. The note with it: increasing H2O2 with or without 10 ng/mL TNF-α. The series is classed as cell-based, human. A digest of the protocol: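 Confluent ARPE-19 cells in 96-well black plates were serum-starved (0.5% serum, 8 h), then given increasing H₂O₂ with or without 10 ng/mL TNF-α, plus test peptide. CellRox Green was added 30 min before the end point, and fluorescence was read at ex 485/em 520 nm. Triplicate wells per point; each experiment was run twice.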

The next series has as its system PEDF-R (PNPLA2). The note with it: cited from earlier work.
The subject of another series is human recombinant 5-LOX. The series is described as follows: His-tag pull-down assay, 5-LOX and PEDF-R. The note with it: 5-LOX 250 ng, PEDF-R ∼350 and 700 ng, 0.1 M sodium phosphate, 50 mM NaCl, 0.1% NP-40, 4°C, 2 hours, Ni-NTA, Western blot. The series is classed as binding.

In the case of `OO` [H2O2], the “Relative cell numbers with increasing H2O2” value in the series with ARPE-19 cells [1] (100-1000 μM H2O2, 10 ng/mL TNF-α, 16 hours) is given as “concentration-dependent decrease in cell numbers”; in the series with primary pig RPE cells [2], “concentration-dependent decrease in cell numbers”. Besides, the “ALOX5 mRNA level” value in the series on ALOX5 is listed as “remained unchanged”. In addition, the 5-LOX protein level entry with 5-LOX was “paralleled those for expression of their respective genes”. Besides, the PEDF-R protein level entry with PEDF-R is reported as “paralleled those for expression of their respective genes”. In the series on ARPE-19 cells [3], the Pyknotic nuclei level result was “resulted in an increase”. The “Death mechanism of ARPE-19 cells” value was “apoptosis” in the series with ARPE-19 cells [4] (400 and 600 μM H2O2); “necrosis” with ARPE-19 cells [4] (H2O2 higher than 600 μM); “apoptotic mechanism via caspase activation” with ARPE-19 cells [4] (TNF-α (10 ng/mL) and 400 to 800 μM H2O2). The “PNPLA2 mRNA level” value in the series with PNPLA2 is on record as “decreased the levels of PNPLA2”.

Turning to “E5b: PEDF-R peptide Ile^193-Leu^232, overlapping P1 (ICPQDSSTNIHELRVTNTSIQFNLRNLYRLSKALFPPEPL)”, the “Cell viability under oxidative stress” value in the series on ARPE-19 cells [1] (H2O2/TNF-α, ATP live cell biomarker, duplicate wells) is recorded as “promoted cell viability”. The PEDF-binding affinity entry with PEDF is “retain the PEDF-binding affinity of PEDF-R”. The “Protection from oxidative stress-induced cell death (summary)” value was “protected ARPE-19 and pig primary RPE cells from oxidative stress–induced cell death in a specific and concentration-dependent fashion” in the series on primary pig RPE cells [5]; “protected ARPE-19 and pig primary RPE cells from oxidative stress–induced cell death in a specific and concentration-dependent fashion” in the series on ARPE-19 cells [6] (H2O2/TNF-α). The Pyknotic nuclei level entry in the series on ARPE-19 cells [3] is listed as “resulted in a decrease of pyknotic nuclei level”. In addition, the “Number of dead cells under oxidative stress” value in the series on ARPE-19 cells [6] was “decreased cell death of RPE cells undergoing oxidative stress”.

Regarding “H-KRLQFEPRNYPSLLSTALPNILFRRLGGKFQDMRELCVYL-OH [SCR]”, the “Number of dead cells under oxidative stress” value in the series on ARPE-19 cells [6] was “did not decrease the number of dead cells”.

On to TNF-α, for which the “ROS production, presence versus absence of TNF-α” value with ARPE-19 cells [7] is recorded as “comparable under both conditions”.

B1: perilipin 5: protein that inhibits PEDF-R (PNPLA2) activity (protein, UniProt Q00G26 1-463, looked up)
Perilipin-5: MSEEEAAQIPRSSVWEQDQQNVVQRVVALPLVRATCTAVCDVYSAAKDRHPLLGSACRLAENCVCGLTTRALDHAQPLLEHLQPQLATMNSLACRGLDKLEEKLPFLQQPSETVVTSAKDVVASSVTGVVDLARRGRRWSVELKRSVSHAVDVVLEKSEELVDHFLPMTEEELAALAAEAEGPEVGSVEDQRRQQGYFVRLGSLSARIRHLAYEHSVGKLRQSKHRAQDTLAQLQETLELIDHMQCGVTPTAPACPGKVHELWGEWGQRPPESRRRSQAELETLVLSRSLTQELQGTVEALESSVRGLPAGAQEKVAEVRRSVDALQTAFADARCFRDVPAAALAEGRGRVAHAHACVDELLELVVQAVPLPWLVGPFAPILVERPEPLPDLADLVDEVIGGPDPRWAHLDWPAQQRAWEAEHRDGSGNGDGDRMGVAGDICEQEPETPSCPVKHTLMPELDF
On to B1, for which the “Effect on PEDF-R (PNPLA2) enzyme activity” value (“Effect on PEDF-R” below) in the series with PEDF-R (PNPLA2) is given as “inhibited”.

B2: His6-tag-PEDF-R: human recombinant His6/Xpress-tagged PEDF-R made by cell-free in vitro protein synthesis (protein)
chain: MFPREKTWNISFAGCGFLGVYYVGVASCLREHAPFLVANATHIYGASAGALTATALVTGVCLGEAGAKFIEVSKEARKRFLGPLHPSFNLVKIIRSFLLKVLPADSHEHASGRLGISLTRVSDGENVIISHFNSKDELIQANVCSGFIPVYCGLIPPSLQGVRYVDGGISDNLPLYELKNTITVSPFSGESDICPQDSSTNIHELRVTNTSIQFNLRNLYRLSKALFPPEPLVLREMCKQGYRDGLRFLQRNGLLNRPNPLLALPPARPHGPEDKDQAVESAQAEDYSQLPGEDHILEHLPARLNEALLEACVEPTDLLTTLSNMLPVRLATAMMVPYTLPLESALSFTIRLLEWLPDVPEDIRWMKEQTGSICQYLVMRAKRKLGRHLPSRLPEQVELRRVQSLPSVPLSCAAYREALPGWMRNNLSLGDALAKWEECQRQLLLGLFCTNVAFPPEALRMRAPADPAPAPADPASPQHQLAGPAPLLSTPAPEARPVIGALGL
modifications: left off: His6, end not stated, kept | Xpress, end not stated, kept
In the case of B2, the “Bound 5-LOX in pull-down with His6-tag-PEDF-R” value with human recombinant 5-LOX is recorded as “proportional increase of bound 5-LOX”; in the series with human recombinant 5-LOX (listed as His6/Xpress-tagged PEDF-R), “via ionic interactions”.

B3: PEDF: pigment epithelium-derived factor, stimulates PEDF-R (protein, UniProt P36955 20-418, looked up)
Pigment epithelium-derived …: QNPASPPEEGSPDPDSTGALVEEEDPFFKVPVNKLAAAVSNFGYDLYRVRSSTSPTTNVLLSPLSVATALSALSLGAEQRTESIIHRALYYDLISSPDIHGTYKELLDTVTAPQKNLKSASRIVFEKKLRIKSSFVAPLEKSYGTRPRVLTGNPRLDLQEINNWVQAQMKGKLARSTKEIPDEISILLLGVAHFKGQWVTKFDSRKTSLEDFYLDEERTVRVPMMSDPKAVLRYGLDSDLSCKIAQLPLTGSMSIIFFLPLKVTQNLTLIEESLTSEFIHDIDRELKTVQAVLTVPKLKLSYEGEVTKSLQEMKLQSLFDSPDFSKITGKPIKLTQVEHRAGFEWNEDGAGTTPSPGLQPAHLTFPLDYHLNQPFIFVLRDTDTGALLFIGKILDPRGP
In the case of B3, the “Effect on PEDF-R” value in the series on PEDF-R (PNPLA2) is “stimulated”.

B4: G0S2: G(0)/G(1) switch gene 2, inhibits PEDF-R (PNPLA2) (protein, UniProt P27469 1-103, looked up)
G0/G1 switch protein 2: METVQELIPLAKEMMAQKRKGKMVKLYVLGSVLALFGVVLGLMETVCSPFTAARRLRDQEAAVAELQAALERQALQKQALQEKGKQQDTVLGGRALSNRQHAS
Consider B4, for which the “Effect on PEDF-R” value in the series with PEDF-R (PNPLA2) is “inhibited”.

B5: CGI-58: protein that stimulates PEDF-R (PNPLA2) activity (protein, UniProt Q8WTS1 2-349, looked up)
1-acylglycerol-3-phosphate …: AAEEEEVDSADTGERSGWLTGWLPTWCPTSISHLKEAEEKMLKCVPCTYKKEPVRISNGNKIWTLKFSHNISNKTPLVLLHGFGGGLGLWALNFGDLCTNRPVYAFDLLGFGRSSRPRFDSDAEEVENQFVESIEEWRCALGLDKMILLGHNLGGFLAAAYSLKYPSRVNHLILVEPWGFPERPDLADQDRPIPVWIRALGAALTPFNPLAGLRIAGPFGLSLVQRLRPDFKRKYSSMFEDDTVTEYIYHCNVQTPSGETAFKNMTIPYGWAKRPMLQRIGKMHPDIPVSVIFGARSCIDGNSGTSIQSLRPHSYVKTIAILGAGHYVYADQPEEFNQKVKEICDTVD
For B5, the “Effect on PEDF-R” value with PEDF-R (PNPLA2) is reported as “stimulated”.
